Compounds with a hit are over-represented: about 2.1% of the library has one in this group of screens.
FGF22 binding: shifts melting point of recombinant human FGF22; recombinant FGF22 thermal shift, SYPRO orange fluorescence; percent of sucrose octasulfate shift, DMSO zero; activity (Tm shift, normalised), % at 9.99 µM; hit rate 1.5% among 340,000; AID 651658;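 active means mean Tm shift, scaled 0 neutral to 100 positive control, at about 1.3% or above, every replicate too, limit read from the data; inconclusive means no clear call, values can overlap the other calls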
Target sequence (Q9HCT0 whole entry, looked up): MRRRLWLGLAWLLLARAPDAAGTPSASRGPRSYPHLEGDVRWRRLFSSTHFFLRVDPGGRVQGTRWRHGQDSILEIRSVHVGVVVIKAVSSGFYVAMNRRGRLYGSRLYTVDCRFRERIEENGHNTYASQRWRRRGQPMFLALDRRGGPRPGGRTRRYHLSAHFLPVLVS
ERp5 block: inhibitors of human ERp5; Q15084; ERp5 insulin aggregation, absorbance 650 nm, 90 min; inhibition, % at 9.99 µM; hit rate 0.05% among 350,000;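 active means mean replicate inhibition above about 25%, with every replicate also reaching it, limit read from the data, passing the limit was not always enough; inconclusive means only one of those two criteria met; inactive means neither criterion met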
Target sequence (Q15084 whole entry, looked up): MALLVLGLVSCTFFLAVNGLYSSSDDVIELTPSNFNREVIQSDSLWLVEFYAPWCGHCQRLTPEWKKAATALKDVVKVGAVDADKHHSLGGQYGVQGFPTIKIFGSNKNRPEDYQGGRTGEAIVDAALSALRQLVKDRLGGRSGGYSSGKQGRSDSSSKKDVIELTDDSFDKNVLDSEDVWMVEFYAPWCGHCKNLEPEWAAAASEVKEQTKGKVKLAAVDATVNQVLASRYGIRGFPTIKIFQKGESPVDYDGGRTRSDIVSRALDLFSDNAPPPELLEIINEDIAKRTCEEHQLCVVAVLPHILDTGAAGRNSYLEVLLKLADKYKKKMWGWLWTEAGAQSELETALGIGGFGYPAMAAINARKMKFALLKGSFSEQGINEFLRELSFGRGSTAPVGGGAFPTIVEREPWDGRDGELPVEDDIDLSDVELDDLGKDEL
FN deposition inh: fibronectin deposition inhibition; AH1F fibroblasts, Alexa488-fibronectin deposition fluorescence, overnight; inhibition, % at 12.6 µM; hit rate 0.086% among 350,000; AID 743247;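 active means mean inhibition across replicates of 30% or more, regardless of how many single replicates reach that level; inconclusive means mean under 30% yet at least half of replicates reach 30%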
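Assay system: AH1F fibroblasts assembling fluorescent fibronectin matrix; Amount: 10000 AH1F cells per well; Buffer or medium: DMEM, 2% serum; Probe or stimulus: Alexa488-fibronectin, 24 nM final in well; Doses: single compound dose, delivered by pin transfer; Incubation: 1 h adhesion, overnight exposure; Measured by: fluorescence 485/525 nm; Read-out: fibronectin deposition inhibition.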
ARNT TACC3 PPI: disruptors of human ARNT/TACC3 interaction; Q9Y6A5; inhibition, % at 9.99 µM; hit rate 0.66% among 390,000; AlphaScreen His-ARNT PAS-B/GST-TACC3 binding, luminescence; TACC3 fragment carries E629A point mutation;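 active means mean inhibition of replicates at least 50% and at least half of replicates each reaching 50%; inconclusive means half or more replicates reach 50% but mean below 50%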
MLL AF4-AF9 inh: MLL-AF4/AF9 protein interaction inhibition. hit rate 0.47% among 350,000. AID 651704. inhibition, % at 10 µM. P42568. AlphaScreen, biotin-AF4 peptide binding to FLAG-AF9;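 active means every replicate reaching a set inhibition limit, whatever the replicate mean, cut at about 25% in these data; inconclusive means mean inhibition reaches that limit but some replicates miss it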
PDI inh: blocks human protein disulfide isomerase activity; P07237; PDI insulin aggregation turbidity, A650, 90 min; inhibition, % at 10 µM; hit rate 0.052% among 350,000; AID 588391;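 active means mean inhibition across replicates of 30% or more, whatever share of single replicates reach that level; inconclusive means mean inhibition below 30% while every single replicate reaches 30%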
A number is an active result; 0 = inactive; ? = inconclusive; - = no result shown; ! = not active in a repeat.

SMILES	FGF22 binding	ERp5 block	FN deposition inh	ARNT TACC3 PPI	MLL AF4-AF9 inh	PDI inh
COc1cccc(C(=O)Nc2ccc3c(c2)C(=O)N(C)C[C@@H](OC)[C@H](C)CN(CC2CC2)[C@@H](C)CO3)c1	0	0	0	0	0	-
CCOC(=O)c1cnc2ccc(OC)cc2c1Nc1ccc2c(c1)OCCO2	-	-	-	0	-	0
O=C(COC(=O)c1ccc(O)cc1)Nc1ncc(Cl)cc1Cl	44	0	0	0	0	0
COCC(=O)N(C)C[C@H]1Oc2cc(C#C[C@H](C)O)ccc2S(=O)(=O)N([C@@H](C)CO)C[C@H]1C	0	0	0	0	0	-
Cc1noc(C)c1NC(=O)N(C)C[C@@H]1Oc2ccc(NC(=O)Nc3ccc(C(F)(F)F)cc3)cc2C(=O)N([C@H](C)CO)C[C@H]1C	0	0	0	0	0	-
Cc1ccc(NC(=O)C(OC(=O)c2ccc(O)cc2)c2ccccc2)cc1Cl (centres undefined)	78	0	0	-	0	0
O=C(Nc1ccc(F)cc1)N1C[C@H]2[C@@H](c3ccccc31)[C@H](CO)N2C(=O)Cc1ccccc1	0	0	-	0	0	-
COCCNC(=O)C[C@H]1CC[C@H]2[C@H](COc3ccc(NC(=O)Cc4ccccc4)cc3C(=O)N2C)O1	0	0	0	0	0	-
CC(=NNC(=S)N1CCN(c2ccccn2)CC1)c1nccs1	-	-	-	66	-	0
CN1C(=O)c2cc(NC(=O)c3cccc(F)c3)ccc2OC[C@@H]2O[C@H](CC(=O)N3CCc4ccccc4C3)CC[C@H]21	0	0	0	0	0	-
C[C@H]1CN([C@@H](C)CO)C(=O)c2cc(N(C)C)ccc2O[C@@H]1CN(C)Cc1ccc(Oc2ccccc2)cc1	0	0	0	-	40	-
CC(=O)Nc1ccc2nc(NC(=O)COc3ccccc3Cl)sc2c1	43	0	0	0	0	0
O=C(CCCOc1ccc(Br)cc1)Nc1ccc(S(=O)(=O)N2CCOCC2)cc1	0	0	0	0	0	0
CNC(=O)C[C@@H]1CC[C@@H]2[C@@H](COc3ccc(NC(=O)Nc4ccccc4F)cc3C(=O)N2C)O1	-	-	0	-	-	-
CC(C)(C)c1nnc(N/N=C/c2ccccc2O)n(N)c1=O	-	-	0	60	-	0
C=CCN1C(=O)C2(NC(=O)c3ccccc3N2)c2ccccc21 (centres undefined)	43	0	0	0	0	0
COC1(OC)N=C(N)C2(C#N)C(c3ccccc3)NC(C)=CC12C#N (centres undefined)	-	-	-	57.2	-	0
COc1ccc(/C=N\NC(=O)c2ccc([N+](=O)[O-])cc2)cc1COc1c(F)c(F)cc(F)c1F	0	0	-	0	0	0
CC(=O)c1cccc(N(CC(=O)NC2CCCCC2)C(=O)c2csnn2)c1	0	0	0	0	34.1	0
C[C@@H]1CN([C@@H](C)CO)C(=O)Cc2cc(NS(=O)(=O)c3cccs3)ccc2O[C@H]1CN(C)C(=O)Nc1ccc(C(F)(F)F)cc1	0	47	-	0	0	-
CC12C(=O)N(c3nccs3)C(=O)C1(C)C1CCC2O1 (centres undefined)	43	0	0	-	0	0
COc1cc(-c2cc(-c3ccc(F)cc3)nc(N)c2C#N)ccc1O	43.1	0	0	0	0	0
CO[C@@H]1CN(C)C(=O)c2cc(NC(=O)c3cccc(F)c3)ccc2OC[C@@H](C)N(C(C)=O)C[C@@H]1C	-	-	0	-	-	-
COC(=O)[C@@]12C[C@@H](CC(=O)NCc3ccccc3)C(=O)N(Cc3cccc4ccccc34)C1=CCC(C)(C)C2	20	0	0	-	-	-
C[C@H](CO)N1C[C@H](C)[C@@H](CN(C)C(=O)CCC(F)(F)F)OCCCC[C@H](C)Oc2ccc(NC(=O)NC3CCCCC3)cc2C1=O	0	0	-	0	0	-
SMILES	FGF22 binding	ERp5 block	FN deposition inh	ARNT TACC3 PPI	MLL AF4-AF9 inh	PDI inh
CCCNC(=O)C[C@@H]1CC[C@H]2[C@@H](COc3ccc(NC(=O)c4ccccc4)cc3C(=O)N2C)O1	0	0	0	0	0	-
COc1ccc(-c2nc3ccccc3[nH]2)cc1	0	0	-	0	0	0
COc1cc(NC(=O)COn2nnc3ccc(S(C)(=O)=O)cc32)cc(OC)c1	43	0	0	0	0	0
CO[C@H](CN(C)S(=O)(=O)c1cccc(Cl)c1)[C@@H](C)CN([C@H](C)CO)S(=O)(=O)c1ccc(Cl)cc1	0	0	0	0	0	-
C=CCN1C(=O)C2(NNc3ccccc3O2)c2ccccc21 (centres undefined)	-	-	-	0	-	0
CC(=O)N1CCN(c2ccc(NC(=O)/C=C/c3ccccc3)cc2)CC1	44	0	0	0	0	0
CC(=O)c1cccc(NC(=O)CN(C)S(=O)(=O)c2ccccc2)c1	43.5	0	0	0	0	0
COc1ccc(C#Cc2ccc3c(c2)O[C@@H](CN(C)C(C)=O)[C@@H](C)CN([C@H](C)CO)S3(=O)=O)cc1	0	0	0	0	0	-
Cc1nc2nc(SCC(=O)O)nn2c(C)c1Cc1ccccc1Cl	43	0	0	0	0	0
Cc1ccc(OCC(=O)N2CCN(S(C)(=O)=O)CC2)cc1	0	0	0	0	0	0
CCO[C@H]1OC(C(=O)O)=C[C@@H](c2ccc3c(c2)OCO3)[C@@H]1CCCO	44!	0	0	0	0	0
NC(=O)c1cc(NC(=O)c2cc(Br)c(Br)s2)cc(C(N)=O)c1	43	0	0	0	0	0
C[C@@H]1CCCCO[C@H](CN(C)C(=O)Nc2ccc3c(c2)OCO3)[C@@H](C)CN([C@@H](C)CO)C(=O)c2cc(NS(=O)(=O)c3ccccc3)ccc2O1	0	0	0	0	0	-
O=C(NCc1ccc(F)cc1)Nc1cccc(Cl)c1	44	0	0	-	0	0
CCc1nc2ccccc2n1CCc1ccccc1	0	0	0	0	0	0
Cc1noc(C)c1NC(=O)Nc1ccc2c(c1)C(=O)N([C@@H](C)CO)C[C@@H](C)[C@@H](CN(C)C)OCCCC[C@H](C)O2	0	0	-	0	0	-
COc1ccc(NC(=O)Nc2ccc(CC(=O)O)cc2)cc1	43	0	0	0	0	0
O=C1CCCC2=C1C(c1ccccc1)CC(=O)N2c1ccc(F)cc1F (centres undefined)	43.1	0	0	0	0	0
C[C@H](NC(=O)c1nc[nH]c1C(=O)NC[C@@H](C)O)c1ccccc1	43	0	0	-	0	0
Cc1noc(C)c1S(=O)(=O)Nc1ccc2c(c1)CC(=O)N([C@H](C)CO)C[C@@H](C)[C@H](CN(C)C(=O)Nc1cccc3ccccc13)O2	0	0	0	0	0	-
CC(C)NC(=O)N(C)C[C@H]1Oc2cc(C#C[C@@H](C)O)ccc2S(=O)(=O)N([C@@H](C)CO)C[C@@H]1C	0	0	0	0	0	-
CO[C@@H]1CN(C)C(=O)c2cc(NC(=O)Nc3ccccc3F)ccc2OC[C@H](C)N(CC2CC2)C[C@H]1C	0	0	0	0	?	-
COc1ccc(NC(=O)N[C@@H]2CC[C@H](CCn3cc(-c4ccc(F)cc4)nn3)O[C@@H]2CO)cc1	0	0	0	0	0	-
COc1cccc(-c2ccc(C#N)c(=O)[nH]2)c1	43	0	0	-	0	0
CC1(C)Cc2c(C#N)c(N)n(-c3ccccc3)c(=S)c2CO1	0	0	0	0	0	0
